Measurements as given in paper PMC7613793 (Cell metabolism, 2022).
“Also recorded” adds a separate entry of the source.

Assays:
rat primary tanycytes = test: pCREB induction in primary tanycytes; format: cell-based; settings: Supplementary Fig. 2a
[1] = system: dipeptidyl peptidase 4 (DPP-4); settings: cited from earlier work
[2] = system: tuberal region of the hypothalamus; format: in vivo, mouse; settings: mice, intravenous (jugular vein), 90 nmol/Kg, 15 and 60 seconds after injection; Fig. 1a
[3] = system: tanycytes and neuron-like cells of the ME and vmARH; test: pCREB immunohistochemistry in ME/ARH after intravenous liraglutide; format: in vivo, mouse; settings: mice, 90 nmol/Kg, at 1 min, n = 4 animals per group, Fig. 1f-h
How it was run: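 Male mice, 8-10 weeks, fitted with a jugular vein catheter under ketamine-xylazine. Saline or liraglutide given i.v. at 90 nmol/Kg, then transcardial perfusion with saline and 0.1M PBS-4% PFA (pH 7.4). 30 μm free-floating sections double-stained with chicken anti-vimentin and rabbit anti-phospho-CREB. pCREB-positive tanycytes and neuron-like cells counted in ME, vmARH, dmARH and total ARH, 3–4 sections per animal. Unpaired t-test.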

hypothalamic neurons = format: in vivo, mouse
[4] = format: in vivo, mouse
primary tanycytes = format: in vitro ADME, rat; settings: 37 °C
How it was run: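 Rat tanycytes from median eminences of P10 pups, seeded on coated permeable supports (90 000 cells/cm2) 17 days after isolation: 4 days in 10% donor bovine serum, then 3 days serum-free with insulin and putrescine. On day 7, 15 min preincubation at 37 °C ± 1000 nM exendin9-39. Apical 0.7 nM 125I-liraglutide (1 μCi/ml) ± unlabeled liraglutide 10–10 000 nM, 60 min, 37 °C, shaking. Uptake read from cut supports; release in fresh buffer up to 1 h.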

With exendin 9-39 as the compound, how does the “Effect on liraglutide-induced pCREB in rat primary tanycytes” value (rat primary tanycytes; co-treatment with liraglutide) read?
Its value is “blunted”.

Which “Degradation by DPP-4 in vivo” value ([1]; in vivo, ref not given) does the source give for “Glucagon-like peptide 1 (GLP1; 7–36 amide)” here?
Its value is “rapid degradation”.

Which “Route of brain entry of fluorescently labeled liraglutide” value [2] does the source give for “liraglutide^564: fluorescently labeled liraglutide provided by Novo Nordisk” here?
Its value is “does not extravasate from BBB vessels”.

With `CCCCCCCCCCCCCCCC(=O)N[C@@H](CCC(=O)NCCCC[C@H](NC(=O)[C@H](C)NC(=O)[C@H](C)NC(=O)[C@H](CCC(N)=O)NC(=O)CNC(=O)[C@H](CCC(=O)O)NC(=O)[C@H](CC(C)C)NC(=O)[C@H](Cc1ccc(O)cc1)NC(=O)[C@H](CO)NC(=O)[C@H](CO)NC(=O)[C@@H](NC(=O)[C@H](CC(=O)O)NC(=O)[C@H](CO)NC(=O)[C@@H](NC(=O)[C@H](Cc1ccccc1)NC(=O)[C@@H](NC(=O)CNC(=O)[C@H](CCC(=O)O)NC(=O)[C@H](C)NC(=O)[C@@H](N)Cc1cnc[nH]1)[C@@H](C)O)[C@@H](C)O)C(C)C)C(=O)N[C@@H](CCC(=O)O)C(=O)N[C@@H](Cc1ccccc1)C(=O)N[C@H](C(=O)N[C@@H](C)C(=O)N[C@@H](Cc1c[nH]c2ccccc12)C(=O)N[C@@H](CC(C)C)C(=O)N[C@H](C(=O)N[C@@H](CCCNC(=N)N)C(=O)NCC(=O)N[C@@H](CCCNC(=N)N)C(=O)NCC(=O)O)C(C)C)[C@@H](C)CC)C(=O)O` [liraglutide] as the compound, how does the “Route of brain entry of fluorescently labeled liraglutide” value [2] read?
The value was “did not cross the microvascular endothelial cells of the BBB; also recorded: extravasated through the fenestrated vessels of the ME”.

And the “pCREB in tanycytes and neuron-like cells of the ME and vmARH vs saline” value [3]?
Its value is “markedly induced pCREB”.

What about the “pCREB in rat primary tanycytes” value (rat primary tanycytes; liraglutide treatment) of the same compound?
The value was “induced”.

And the “c-Fos activation of neurons in AHN, PVH and LHA, control mice” value (hypothalamic neurons; anesthetized control mice, ten minutes after intravenous injection, 90 nmol/Kg)?
The value was “activated”.

And the “c-Fos expression in DMH and ZI, control mice” value (hypothalamic neurons; control mice, one hour after intraperitoneal injection)?
The value was “did not significantly upregulate c-Fos expression”.

What about the “c-Fos expression, iBot mice” value (hypothalamic neurons; iBot littermates, one hour after intraperitoneal injection, Fig. 2d-f) of the same compound?
The value was “unaffected”.

And the “c-Fos expression in hypothalamic neurons, iBot mice” value (hypothalamic neurons; mouse, in vivo, iv)?
The value was “failed to significantly induce c-Fos expression”.

And the “c-Fos activation of neurons in PVH and LHA (not AHN), control mice” value (hypothalamic neurons; unanesthetized control mice, one hour after intraperitoneal injection, Fig. 2)?
Its value is “remain activated”.

What about the Energy expenditure ([4]; control mice, 0.1 mg/kg for 3 consecutive days, vs saline) of the same compound?
Its Energy expenditure is “markedly reduced”.

And the Food intake ([4]; control mice, 0.1 mg/kg for 3 consecutive days, vs saline, Fig. 3b)?
Its Food intake is “markedly reduced”.

What about the Fatty acid oxidation ([4]; control mice, 0.1 mg/kg for 3 consecutive days, Fig. 3e) of the same compound?
Its Fatty acid oxidation is “increased fatty acid oxidation”.

What about the Fat mass ([4]; control mice, 0.1 mg/kg for 3 consecutive days, NMR body composition, Fig. 3d) of the same compound?
Its Fat mass is “fat mass reduction”.

What about the “Anti-obesity effects in iBot mice” value ([4]; mouse, in vivo, 0.1 mg/kg) of the same compound?
The value was “abrogated”.

And the “Cleavage by DPP-4 and half-life compared to endogenous GLP1” value ([1]; ref Kim and Egan, 2008)?
Its value is “reduces its cleavage by DPP-4 and prolongs its half-life”.

For “^125I-liraglutide: radioactively labeled liraglutide”, which “Liraglutide accumulation in tanycytes relative to endothelial cells” value (primary tanycytes; 125I-liraglutide 0.7 nM, with or without unlabeled liraglutide 10 μM, transwell, uptake buffer pH 7.4, 60 min, n = 3, 3, 8, 8 wells from 2 independent experiments, Fig. 1c) is on record?
The value was “approximately 4 times”.

And the “Time to saturation of uptake by tanycytes” value (primary tanycytes; pulse-chase experiment in vitro, Fig. 1e)?
Its value is no more than 15 min.
